Experimental findings from ChEMBL document CHEMBL3271953, “Bridged aminotetralins. 4. Resolution of potent analgesics of the bridged aminotetralin type” (J Med Chem, 1976) are described below.

Activity calls are given as the source filed them.

For data set [1], the system named is Rattus norvegicus. Put plainly: Analgesic activity in im dosed Charles River rat by tail flick test. The format is functional. In a few lines: (§1)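 D'Amour-Smith rat tail-flick test. Compounds were given ip, im or po, and analgesic ED50 was derived. Doses are expressed as mg of base per kg and given as the hydrochloride or hydrobromide salt or as the free base. Some ED50s rest on two doses only.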

A short description of data set [2]: Acute toxicity in po dosed rat. The format is organism-based. The note with it: in vivo. In a few lines:
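Acute toxicity in rats after oral dosing, expressed as an LD50 in mg/kg.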

Data set [3] relates to Rattus norvegicus. Put plainly: Analgesic activity in ip dosed Charles River rat by tail flick test. The format is functional. In a few lines:
as §1

For data set [4], the system named is Rattus norvegicus. Put plainly: Ratio of morphine ED50 to compound ED50 for analgesic activity in po dosed Charles River rat by tail flick test. The format is functional.
The subject of data set [5] is Rattus norvegicus. In words: Analgesic activity in po dosed Charles River rat by tail flick test. The format is functional. In a few lines: as §1
Data set [6] is filed under the species Rattus norvegicus. In words: Ratio of morphine ED50 to compound ED50 for analgesic activity in Charles River rat by tail flick test. The format is functional.
Data set [7] concerns Rattus norvegicus. Put plainly: Analgesic activity in Charles River rat at 20 mg/kg, po by tail flick test. The format is functional, organism-based. On the set-up: dose 20 mg/kg.
Data set [8] deals with Rhesus monkey. Put plainly: Narcotic antagonism activity in morphine-dependent rhesus monkey assessed as precipitation of withdrawal symptoms at 1 mg/kg, im measured for 10 hrs. The format is functional, organism-based. Details: dose 1 mg/kg. The note with it: Macaca mulatta.
Data set [9] has as its system Rhesus monkey. Put plainly: Analgesic activity in po dosed monkey assessed as increase in shock threshold. As to conditions: Macaca mulatta. The format is functional, organism-based.
In data set [10] the test system is Rhesus monkey. Put plainly: Narcotic antagonism activity in morphine-dependent rhesus monkey assessed as precipitation of withdrawal symptoms at 0.5 to 1 mg/kg, im. The format is functional, organism-based. The note with it: Macaca mulatta.
In data set [11] the test system is Rhesus monkey. In words: Analgesic activity in monkey assessed as increase in shock threshold at 0.06 mg/kg, im. On the set-up: dose 0.06 mg/kg. The format is functional, organism-based. The note with it: Macaca mulatta.
[12] abbreviates: Rattus norvegicus, Charles River, Tail, im, read-out: ED50.
Where [13] appears, read: Rattus norvegicus, Charles River, Tail, po, read-out: ED50.
Setting [14] is: Rattus norvegicus, Charles River, Tail, ip, read-out: ED50.

Take `Br.C[C@@]12CCCCCC(Cc3ccc(O)cc31)[C@@H]2N` (stereo in doubt; (-)-6): the ED50 turned out to be 0.12 mg/kg with Rattus norvegicus [1], 0.53 mg/kg with Rattus norvegicus [3] and 2.05 mg/kg in the data set with Rattus norvegicus [5]. The compound further displayed an LD50 in data set [2] of 200 mg/kg. Also, the “Ratio ED50” value was 8 in the data set on Rattus norvegicus [4] and “<=15” in the data set filed under Rattus norvegicus [6].
For `COc1ccc2c(c1)[C@@]1(C)CCCCCC(C2)[C@@H]1N.Cl` (stereo in doubt; (-)-5), the ED50 came out at 4.5 mg/kg with Rattus norvegicus [1] (setting [12]), 2 mg/kg in the data set on Rattus norvegicus [3] and 3.5 mg/kg with Rattus norvegicus [5] (setting [13]).
With `Br.C[C@@]12CCCCCC(Cc3ccc(O)cc31)[C@@H]2N` (mixture of isomers), the ED50 in the data set with Rattus norvegicus [1] came out at 0.45 mg/kg; in the data set with Rattus norvegicus [3], 1.11 mg/kg; in the data set on Rattus norvegicus [5] it was 10 mg/kg.
As to `C[C@@]12CCCCCC(Cc3ccc(OC(=O)C4CC4)cc31)[C@@H]2N.Cl`, the ED50 amounted to 0.45 mg/kg in the data set on Rattus norvegicus [1] (setting [12]) and 1.5 mg/kg in the data set on Rattus norvegicus [3] (setting [14]).
On to `Br.C[C@@]12CCCCCC(Cc3ccc(O)cc31)[C@@H]2N` (stereo in doubt; (+)-6), for which the ED50 in the data set on Rattus norvegicus [1] was 95 mg/kg; in the data set on Rattus norvegicus [3], >100 mg/kg.
As to `COc1ccc2c(c1)[C@@]1(C)CCCCCC(C2)[C@@H]1N.Cl` (stereo in doubt; (+)-5), the ED50 with Rattus norvegicus [3] is >25 mg/kg.
In the case of `CC[C@@]12CC/C=C\CC(Cc3ccc(O)cc31)[C@@H]2N.Cl` (stereo in doubt; (-)-4), the ED50 in the data set on Rattus norvegicus [1] was found to be 4 mg/kg; in the data set with Rattus norvegicus [3], 9 mg/kg.
As to `CC[C@@]12CC/C=C\CC(Cc3ccc(OC)cc31)[C@@H]2N.Cl` (mixture of isomers), the ED50 with Rattus norvegicus [3] is 4.2 mg/kg.
Turning to `CC[C@@]12CCCCCC(Cc3ccc(O)cc31)[C@@H]2N` (mixture of isomers), the ED50 worked out at 0.25 mg/kg in the data set with Rattus norvegicus [1], 3.7 mg/kg with Rattus norvegicus [3] and 10 mg/kg in the data set on Rattus norvegicus [5].
On to `CC[C@@]12CC/C=C\CC(Cc3ccc(O)cc31)[C@@H]2N.Cl` (stereo in doubt; (+)-4), for which the ED50 with Rattus norvegicus [1] was 0.195 mg/kg; in the data set with Rattus norvegicus [3], 0.8 mg/kg; in the data set with Rattus norvegicus [5] (setting [13]), 5 mg/kg. Further, in the data set filed under Rattus norvegicus [6], the “Ratio ED50” value is given as “<=15”.
Regarding `CC[C@@]12CCCCCC(Cc3ccc(OC)cc31)[C@@H]2N.Cl` (mixture of isomers), the ED50 with Rattus norvegicus [1] was 12 mg/kg; in the data set with Rattus norvegicus [3], 3.5 mg/kg.
In the case of `CC[C@@]12CC/C=C\CC(Cc3ccc(OC)cc31)[C@@H]2N.Cl` (stereo in doubt; (+)-3), the ED50 was 12.5 mg/kg with Rattus norvegicus [1] (setting [12]) and 3.75 mg/kg in the data set with Rattus norvegicus [3] (setting [14]).
Turning to `CC[C@@]12CCCCCC(Cc3ccc(OC)cc31)[C@@H]2N.Cl` (stereo in doubt; (+)-1), the median effective dose (ED50) in the data set on Rattus norvegicus [1] worked out at 10 mg/kg; with Rattus norvegicus [3], 10 mg/kg; with Rattus norvegicus [5], 30 mg/kg.
Regarding `CC[C@@]12CCCCCC(Cc3ccc(O)cc31)[C@@H]2N` (stereo in doubt; (-)-2), the ED50 in the data set on Rattus norvegicus [1] was found to be 0.1 mg/kg; in the data set on Rattus norvegicus [3], 0.5 mg/kg; in the data set with Rattus norvegicus [5], 3.5 mg/kg. The “Ratio ED50” value in the data set listed under Rattus norvegicus [6] is listed as “<=15”.
Regarding `CC[C@@]12CCCCCC(Cc3ccc(OC)cc31)[C@@H]2N.Cl` (stereo in doubt; (-)-1), the figures for the median effective dose (ED50) in the data set on Rattus norvegicus [1], in the data set with Rattus norvegicus [3] and with Rattus norvegicus [5] were 3.5 mg/kg, 3.3 mg/kg and 7.5 mg/kg, respectively.
`CC[C@@]12CCCCCC(Cc3ccc(OC)cc31)[C@@H]2N` (mixture of isomers): the outcome in the data set with Rattus norvegicus [7] was Active.
Turning to `COc1ccc2c(c1)[C@@]1(C)CCCCCC(C2)[C@@H]1N.Cl` (mixture of isomers), the ED50 with Rattus norvegicus [3] stood at 4.88 mg/kg.
Regarding `C[C@@]12CCCCCC(Cc3ccc(O)cc31)[C@@H]2N` (stereo in doubt; (-)-6), the outcome in the data set on Rhesus monkey [8], with Rhesus monkey [10] and in the data set with Rhesus monkey [11] was Active. Besides, in the data set on Rhesus monkey [9], the Activity result was “Dose-dependent effect”.
For the compound `CC[C@@]12CC/C=C\CC(Cc3ccc(OC)cc31)[C@@H]2N.Cl` (stereo in doubt; (-)-3), the ED50 in the data set with Rattus norvegicus [3] is >6.25 mg/kg.
Consider `CC[C@@]12CCCCCC(Cc3ccc(O)cc31)[C@@H]2N` (stereo in doubt; (+)-2), for which the ED50 in the data set on Rattus norvegicus [1] was 2 mg/kg; in the data set with Rattus norvegicus [3], 7.5 mg/kg; in the data set with Rattus norvegicus [5], 80 mg/kg.
Turning to `CN1CC[C@]23c4c5ccc(O)c4O[C@H]2[C@@H](O)C=C[C@H]3[C@H]1C5` [MORPHINE], the ED50 in the data set on Rattus norvegicus [1] (setting [12]) stood at 1.57 mg/kg; with Rattus norvegicus [3] (setting [14]) it was 4.43 mg/kg; in the data set with Rattus norvegicus [5] (setting [13]) it was 15.9 mg/kg.
As for `CC[C@@]12CC/C=C\CC(Cc3ccc(O)cc31)[C@@H]2N.Cl` (mixture of isomers), the ED50 with Rattus norvegicus [3] worked out at 1.75 mg/kg.
